One series addresses Collagenase 3 (Homo sapiens, UniProt P45452). The series can be described thus: Inhibition of human MMP13 using Mca-Lys-Pro-Leu-Gly-Leu-Dap(Dnp)-Ala-Arg-NH2 as substrate pre-incubated for 4 hrs before substrate addition measured every 15 secs for 15 mins by fluorimetry.
Another series addresses Stromelysin-1 (Homo sapiens, UniProt P08254). Put plainly: Inhibition of human MMP3 using Mca-Arg-Pro-Lys-Pro-Val-Glu-Nva-Trp-Arg-Lys(Dnp)-NH2 as substrate pre-incubated for 4 hrs before substrate addition measured every 15 secs for 15 mins by fluorimetry. A digest of the protocol: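 Pro-MMP-3 was activated with trypsin for 30 min at 37 °C, then quenched with soybean trypsin inhibitor. Enzyme at 5 nM final was pre-incubated with inhibitor for 4 h at 25 °C in Tris 50 mM pH 7.5, NaCl 150 mM, CaCl₂ 10 mM, 0.05% Brij-35 and 1% DMSO. Fluorescence was read at ex 325/em 395 nm, in triplicate. IC50 was fitted to Vi/Vo = 1/(1+[I]/IC50) from ≥5 concentrations giving 10–90% inhibition.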

Series [1] has as its target Matrix metalloproteinase-14 (Homo sapiens, UniProt P50281). Put plainly: Inhibition of recombinant human MMP14 catalytic domain using Mca-Lys-Pro-Leu-Gly-Leu-Dap(Dnp)-Ala-Arg-NH2 as substrate pre-incubated for 4 hrs before substrate addition measured every 15 secs for 15 mins by fluorimetry. The essentials:
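Catalytic domain used at 1 nM final and incubated with inhibitor for 4 h at 25 °C in Tris 50 mM pH 7.5, NaCl 150 mM, CaCl₂ 10 mM, 0.05% Brij-35 and 1% DMSO. Fluorescence was read at 325/395 nm, in triplicate. Percent inhibition was taken against the no-inhibitor control. IC50 was fitted to Vi/Vo = 1/(1+[I]/IC50) from ≥5 concentrations within 10–90% inhibition.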

The nature of series [2]: Dissociation constant, pKa of the compound. Format: physicochemical.
For the next series, the target named is T1, Interstitial collagenase (Homo sapiens, UniProt P03956).
T1 sequence (P03956 whole entry): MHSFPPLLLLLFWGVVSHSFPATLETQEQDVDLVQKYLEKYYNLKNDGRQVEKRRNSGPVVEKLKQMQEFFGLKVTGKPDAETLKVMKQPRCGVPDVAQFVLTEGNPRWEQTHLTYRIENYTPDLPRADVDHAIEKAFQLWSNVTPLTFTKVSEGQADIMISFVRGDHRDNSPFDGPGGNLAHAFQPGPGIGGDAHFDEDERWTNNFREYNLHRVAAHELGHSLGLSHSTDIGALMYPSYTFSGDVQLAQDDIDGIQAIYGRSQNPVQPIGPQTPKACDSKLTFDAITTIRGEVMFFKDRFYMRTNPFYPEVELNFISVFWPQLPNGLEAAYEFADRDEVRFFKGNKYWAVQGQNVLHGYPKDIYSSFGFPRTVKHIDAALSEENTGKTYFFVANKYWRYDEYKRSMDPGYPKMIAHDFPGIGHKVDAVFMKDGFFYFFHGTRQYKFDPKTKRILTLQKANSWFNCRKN
Put plainly: Inhibition of human MMP1 using Mca-Lys-Pro-Leu-Gly-Leu-Dap(Dnp)-Ala-Arg-NH2 as substrate pre-incubated for 4 hrs before substrate addition measured every 15 secs for 15 mins by fluorimetry. The essentials:
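Pro-MMP-1 activated with APMA 2 mM for 2 h at 37 °C. Enzyme at 2.0 nM final was pre-incubated with inhibitor for 4 h at 25 °C in Tris 50 mM pH 7.5, NaCl 150 mM, CaCl₂ 10 mM, 0.05% Brij-35 and 1% DMSO. Read-out was fluorescence at ex 325/em 395 nm, in triplicate. IC50 was fitted to Vi/Vo = 1/(1+[I]/IC50) using ≥5 concentrations giving 10–90% inhibition.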

The target in series [3] is 72 kDa type IV collagenase (Homo sapiens, UniProt P08253). Put plainly: Inhibition of human MMP2 using Mca-Lys-Pro-Leu-Gly-Leu-Dap(Dnp)-Ala-Arg-NH2 as substrate pre-incubated for 4 hrs before substrate addition measured every 15 secs for 15 mins by fluorimetry. A digest of the protocol: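 APMA 2 mM for 1 h at 37 °C activated the proenzyme. MMP-2 at 0.56 nM final was incubated with inhibitor for 4 h at 25 °C in pH 7.5 Tris buffer with NaCl, CaCl₂, 0.05% Brij-35 and 1% DMSO. Fluorescence was read at 325/395 nm, in triplicate. Percent inhibition was taken against the uninhibited control. IC50 came from ≥5 concentrations within 10–90% inhibition, fitted to Vi/Vo = 1/(1+[I]/IC50).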
Chain of 72 kDa type IV collagenase (P08253 whole entry): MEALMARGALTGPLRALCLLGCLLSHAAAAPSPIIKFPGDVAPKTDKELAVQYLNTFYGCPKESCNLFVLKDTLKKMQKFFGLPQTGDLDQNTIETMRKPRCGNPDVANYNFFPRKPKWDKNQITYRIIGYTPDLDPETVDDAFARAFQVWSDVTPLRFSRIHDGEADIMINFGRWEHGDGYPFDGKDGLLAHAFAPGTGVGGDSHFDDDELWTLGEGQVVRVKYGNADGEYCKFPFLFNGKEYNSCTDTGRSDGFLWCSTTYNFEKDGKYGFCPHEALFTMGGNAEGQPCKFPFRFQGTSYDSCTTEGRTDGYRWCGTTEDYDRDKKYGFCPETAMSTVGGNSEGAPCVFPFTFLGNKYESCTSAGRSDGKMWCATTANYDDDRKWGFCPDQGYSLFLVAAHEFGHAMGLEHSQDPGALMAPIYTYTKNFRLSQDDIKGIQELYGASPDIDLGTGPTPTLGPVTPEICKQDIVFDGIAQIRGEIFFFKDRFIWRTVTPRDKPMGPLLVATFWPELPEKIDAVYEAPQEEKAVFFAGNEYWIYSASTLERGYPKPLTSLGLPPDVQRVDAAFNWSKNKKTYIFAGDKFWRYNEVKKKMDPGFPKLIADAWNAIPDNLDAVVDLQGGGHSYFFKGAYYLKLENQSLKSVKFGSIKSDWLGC

Chain of Stromelysin-1 (P08254 whole entry): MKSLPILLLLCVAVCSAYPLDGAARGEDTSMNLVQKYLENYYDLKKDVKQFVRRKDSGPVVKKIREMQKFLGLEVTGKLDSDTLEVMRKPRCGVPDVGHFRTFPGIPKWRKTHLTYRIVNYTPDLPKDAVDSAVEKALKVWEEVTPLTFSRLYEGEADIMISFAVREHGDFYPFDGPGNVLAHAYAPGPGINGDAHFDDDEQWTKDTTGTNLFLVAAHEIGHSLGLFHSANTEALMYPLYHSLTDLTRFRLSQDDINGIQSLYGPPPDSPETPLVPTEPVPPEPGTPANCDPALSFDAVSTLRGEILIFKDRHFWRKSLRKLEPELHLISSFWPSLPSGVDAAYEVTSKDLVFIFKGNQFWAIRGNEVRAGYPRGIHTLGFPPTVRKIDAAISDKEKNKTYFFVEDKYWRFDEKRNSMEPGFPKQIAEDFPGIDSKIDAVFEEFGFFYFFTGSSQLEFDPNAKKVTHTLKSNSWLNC

A word on the IC50: it is the concentration that inhibits the measured activity by half. Molecule `O=c1oc2ccccc2cc1-c1cn(-c2ccccc2)c(S)n1` returned an IC50 against Collagenase 3 of 177 µM.
What is called pKa is the pH at which an ionisable group is half protonated. The low end stands for a stronger acid or weaker base, the high end for a weaker acid or stronger base. With `O=C(O)c1cccc(-n2cc(-c3cc4ccccc4oc3=O)[nH]c2=S)c1`, the IC50 against Stromelysin-1 came to 110 µM; in series [1], 51 µM; at Interstitial collagenase, 400 µM; in series [3], 67 µM. Also, the pKa in series [2] amounted to 3.91.
On to `O=C(O)CCCN1C(=O)S/C(=C\C=C\c2ccccc2)C1=O`, for which the IC50 at Stromelysin-1 worked out at 110 µM; in series [1], 21 µM; at Interstitial collagenase, 93 µM; at Collagenase 3, 22 µM; in series [3], 2.7 µM. In series [2], the pKa stood at 3.89.
For the molecule `O=C(O)COc1ccccc1/C=C1/NC(=S)NC1=O`, the IC50 was determined as 77 µM at Stromelysin-1; 55 µM in series [1]; 114 µM at Interstitial collagenase; 67 µM on Collagenase 3; 61 µM in series [3]. Moreover, in series [2], the pKa stood at 3.68.
As for `COc1ccc(-c2ccc(/C=C3/SC(=S)N(CC(=O)O)C3=O)o2)cc1`, the IC50 against Stromelysin-1 is 850 µM; in series [1] it was 310 µM; against Interstitial collagenase, 860 µM; against Collagenase 3 it was 120 µM; in series [3] it was 350 µM. In series [2], the pKa worked out at 3.62.
Consider `COc1ccc(-c2cs/c(=N\c3ccccc3)n2/N=C/c2ccccc2)cc1OC`, for which the IC50 on Stromelysin-1 was determined as 230 µM; in series [1], 150 µM; against Interstitial collagenase it was 360 µM; against Collagenase 3, 140 µM; in series [3], 120 µM.
In turn, `CCOC(=O)c1cccc(-n2cc(-c3cc4ccccc4oc3=O)[nH]c2=S)c1` returned an IC50 against Collagenase 3 greater than 300 µM.
As to `COc1ccc2oc(=O)c(-c3cn(-c4cccc(C(=O)O)c4)c(=S)[nH]3)cc2c1`, at Collagenase 3, the IC50 came to 3.2 µM.
Same read-out and setting: for `O=C(O)c1cccc(-n2cc(-c3cc4cccc(O)c4oc3=O)[nH]c2=S)c1` the value was 5.5 µM; for `COc1cc(Cl)cc2cc(-c3cn(-c4cccc(C(=O)O)c4)c(=S)[nH]3)c(=O)oc12`, 4.9 µM.
In turn, `C=CCc1cc(OC)c2oc(=O)c(-c3cn(-c4cccc(C(=O)O)c4)c(=S)[nH]3)cc2c1` returned an IC50 against Collagenase 3 of 4.9 µM.
As to `CCOc1ccc(-c2ccc(S(=O)(=O)N[C@@H](C(=O)O)C3CCN(C(=O)OC(C)C)CC3)s2)cc1`, the pKa in series [2] was determined as 2.55.

(Values after ChEMBL document CHEMBL1926635, “Identification of novel molecular scaffolds for the design of MMP-13 inhibitors: a first round of lead optimization” (Eur J Med Chem, 2012).)
